These results are taken from ChEMBL document CHEMBL1127554, “Design, synthesis, and study of 9-substituted ellipticine and 2-methylellipticinium analogues as potential CNS-selective antitumor agents” (1994).

Assay [1] relates to Tumor Cell line. The experiment in a line: LC50 was given In vitro as -50% percent growth (PG), measured as concentration of compound required to inhibit disease oriented human tumor cell line panels; Value ranges from 16.98->100. The assay is classed as functional. Particulars: read-out: LC50 (the source's name). An outline of the steps:
(§1)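 Human tumor cell line panel tested in vitro. Percent growth (PG) plotted against log drug concentration to give dose-response curves. LC50 is the concentration where PG equals -50%; GI50 and TGI are taken at +50% and 0%. Values are means across the full panel, with values beyond the tested limits (> or <) included in the mean.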

For assay [2], the system named is Tumor Cell line. Briefly: TGI was measured In vitro as the ratio of the mean activity for all non-CNS tumor cell lines over the mean activity of the CNS tumor subpanel (eight cell lines). The assay is classed as functional, Homo sapiens. An outline of the steps:
(§2)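 Ratio of the mean activity (μM) over all non-CNS tumour cell lines (ca. 40-50 lines) to the mean activity (μM) of the CNS subpanel (eight lines). Activity was taken from PG vs log concentration curves: GI50 at PG +50%, TGI at PG 0%.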

Assay [3] relates to Tumor Cell line. Briefly: GI50 was measured In vitro as the ratio of the mean activity for all non-CNS tumor cell lines over the mean activity of the CNS tumor subpanel (eight cell lines). Format: functional, Homo sapiens. An outline of the steps: as §2
Assay [4] relates to Tumor Cell line. Briefly: LC50 was given In vitro as -50% percent growth (PG), measured as concentration of compound required to inhibit disease oriented human tumor cell line panels. Format: functional. The settings on record: read-out: LC50 (the source's name). An outline of the steps:
as §1

The subject of assay [5] is Tumor Cell line. The experiment in a line: LC50 was given In vitro as -50% percent growth (PG), measured as concentration of compound required to inhibit disease oriented human tumor cell line panels; Value ranges from 5.6->100. Particulars: read-out: LC50 (the source's name). Format: functional.
Assay [6] deals with Tumor Cell line. The experiment in a line: GI50 was given In vitro as +50% percent growth (PG), measured as concentration of compound required to inhibit disease oriented human tumor cell line panels; Value ranges from 0.19->100. Format: functional.
In assay [7] the test system is Tumor Cell line. The experiment in a line: TGI was given In vitro as 0% percent growth (PG), measured as concentration of compound required to inhibit disease oriented human tumor cell line panels; Value ranges from 0.65->100. The assay is classed as functional.
Assay [8] has as its system Tumor Cell line. Briefly: LC50 was given In vitro as -50% percent growth (PG), measured as concentration of compound required to inhibit disease oriented human tumor cell line panels; Value ranges from 7.94->100. Format: functional. Particulars: read-out: LC50 (the source's name).
In assay [9] the test system is Tumor Cell line. Briefly: GI50 was given In vitro as +50% percent growth (PG), measured as concentration of compound required to inhibit disease oriented human tumor cell line panels; Value ranges from 0.43->100. The assay is classed as functional.
The subject of assay [10] is Tumor Cell line. The experiment in a line: TGI was given In vitro as 0% percent growth (PG), measured as concentration of compound required to inhibit disease oriented human tumor cell line panels; Value ranges from 3.47->100. The assay is classed as functional.
Assay [11] concerns Tumor Cell line. The experiment in a line: TGI was given In vitro as 0% percent growth (PG), measured as concentration of compound required to inhibit disease oriented human tumor cell line panels; Value ranges from 3.24-37.15. Format: functional. Summed up:
(§3)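 Human tumour cell line panel; percent growth plotted against log drug concentration to give dose-response curves. GI50 is the concentration giving PG +50%, and TGI the concentration giving PG 0%. Values are mean inhibitory concentrations over the entire panel. PG values at either limit (> or <) are included in the mean.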

For assay [12], the system named is Tumor Cell line. Briefly: GI50 was given In vitro as +50% percent growth (PG), measured as concentration of compound required to inhibit disease oriented human tumor cell line panels; Value ranges from 1.38-15.14. Format: functional. Summed up: as §3
Assay [13] has as its system Tumor Cell line. Briefly: LC50 was given In vitro as -50% percent growth (PG), measured as concentration of compound required to inhibit disease oriented human tumor cell line panels; Value ranges from 8.13->76. The assay is classed as functional. The settings on record: read-out: LC50 (the source's name). Summed up:
as §1

In assay [14] the test system is Tumor Cell line. Briefly: TGI was given In vitro as 0% percent growth (PG), measured as concentration of compound required to inhibit disease oriented human tumor cell line panels; Value ranges from 2-5.50. The assay is classed as functional. Summed up: as §3
For assay [15], the system named is Tumor Cell line. The experiment in a line: LC50 was measured In vitro as the ratio of the mean activity for all non-CNS tumor cell lines over the mean activity of the CNS tumor subpanel (eight cell lines). The assay is classed as functional, Homo sapiens. An outline of the steps: (§4)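 Same PG dose-response panel. LC50 (μM) is averaged separately over the non-CNS lines (ca. 40-50 lines) and the CNS subpanel (eight lines). The ratio is the non-CNS mean divided by the CNS mean.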

The subject of assay [16] is Tumor Cell line. The experiment in a line: GI50 was given In vitro as +50% percent growth (PG), measured as concentration of compound required to inhibit disease oriented human tumor cell line panels; Value ranges from 0.62-2.95. Format: functional. An outline of the steps: as §3
Assay [17] has as its system Tumor Cell line. Briefly: LC50 was given In vitro as -50% percent growth (PG), measured as concentration of compound required to inhibit disease oriented human tumor cell line panels; Value ranges from 4.09->100. Particulars: read-out: LC50 (the source's name). Format: functional. Summed up:
as §1

In assay [18] the test system is Tumor Cell line. Briefly: TGI was given in vitro as 0% percent growth (PG), measured as concentration of compound required to inhibit disease oriented human tumor cell line panels; Value ranges from 2.75-41.69. The assay is classed as functional. Summed up: as §3
Assay [19] deals with Tumor Cell line. Briefly: LC50 was given in vitro as -50% percent growth (PG), measured as concentration of compound required to inhibit disease oriented human tumor cell line panels; Value ranges from 5.75->100. Format: functional. Particulars: read-out: LC50 (the source's name). An outline of the steps: as §1
Assay [20] in a line: GI50 was measured in vitro as the ratio of the mean activity for all non-CNS tumor cell lines over the mean activity of the CNS tumor subpanel (eight cell lines). The assay is classed as functional. Summed up:
as §2

The subject of assay [21] is Tumor Cell line. Briefly: GI50 was given in vitro as +50% percent growth (PG), measured as concentration of compound required to inhibit disease oriented human tumor cell line panels; Value ranges from 1.55-16.6. Format: functional. An outline of the steps:
as §3

Assay [22] in a line: LC50 was measured in vitro as the ratio of the mean activity for all non-CNS tumor cell lines over the mean activity of the CNS tumor subpanel (eight cell lines). The assay is classed as functional. An outline of the steps: as §4
Assay [23] can be described thus: TGI was measured in vitro as the ratio of the mean activity for all non-CNS tumor cell lines over the mean activity of the CNS tumor subpanel (eight cell lines). Format: functional. Summed up:
as §2

Assay [24] concerns Tumor Cell line. The experiment in a line: GI50 was given In vitro as +50% percent growth (PG), measured as concentration of compound required to inhibit disease oriented human tumor cell line panels; Value ranges from 0.32-2. Format: functional. Summed up:
as §3

Assay [25] concerns Tumor Cell line. Briefly: LC50 was given In vitro as -50% percent growth (PG), measured as concentration of compound required to inhibit disease oriented human tumor cell line panels; Value ranges from 5.25->100. The assay is classed as functional. Particulars: read-out: LC50 (the source's name). Summed up: as §1
Assay [26] deals with Tumor Cell line. The experiment in a line: GI50 was given In vitro as +50% percent growth (PG), measured as concentration of compound required to inhibit disease oriented human tumor cell line panels; Value ranges from 0.22-52.48. Format: functional. Summed up: as §3

As to `Cc1c2cc[n+](C)cc2c(C)c2c1[nH]c1ccc(Oc3ccccc3)cc12.[I-]`, the CC50 in [1] is over 93.3 µM. Further, the TGI ratio in assay [2] worked out at 2.06. Moreover, in assay [3], the GI50 ratio was 3.05.

On to `CC(=O)[O-].Cc1c2cc[n+](C)cc2c(C)c2c1[nH]c1ccc(O)cc12` [ELLIPTINIUM ACETATE], for which the TGI ratio in [2] is 9.34. In addition, the GI50 ratio in [3] was found to be 6.28. Besides, the CC50 in [4] is over 100 µM.

Take `CC(=O)[O-].CCOc1ccc2[nH]c3c(C)c4cc[n+](C)cc4c(C)c3c2c1`: in assay [5], the CC50 is over 74.1 µM. For the same compound, the TGI ratio in [2] was 7.08. Also, the GI50 ratio in assay [3] was 5.92. For the same compound, in [6], the GI50 – broadly, the concentration giving 50% growth inhibition – was over 2.34 µM. Besides, the TGI (in general, the concentration giving total growth inhibition) in [7] is over 19.5 µM.

Turning to `CC(=O)[O-].Cc1c2cc[n+](C)cc2c(C)c2c1[nH]c1ccc(OC(C)C)cc12`, the CC50 in assay [8] is over 66.1 µM. In assay [9], the GI50 was over 3.8 µM. In addition, in assay [2], the TGI ratio was found to be 2.09. Also, the GI50 ratio in assay [3] turned out to be 2.99. The compound also returned a TGI in [10] of over 23.4 µM.

For the compound `Cc1c2ccncc2c(C)c2c1[nH]c1ccc(O)c(OCC(F)(F)F)c12`, the TGI in assay [11] stood at 15.8 µM. This compound also displayed a GI50 in [12] of 5.89 µM. Moreover, in assay [2], the TGI ratio turned out to be 0.98. In assay [3], the GI50 ratio was found to be 1.07. Besides, in assay [13], the CC50 is over 42.7 µM.

On to `Cc1c2ccncc2c(C)c2c1[nH]c1ccc(OCC(F)(F)F)cc12`, for which the TGI in [14] came to 3.24 µM. The LC50 ratio in [15] was determined as 0.74. The TGI ratio in assay [2] worked out at 0.73. In addition, the GI50 ratio in assay [3] was determined as 0.63. Moreover, the GI50 in [16] is 1.58 µM. Also, in [17], the CC50 was over 8.13 µM.

Compound `Cc1c2ccncc2c(C)c2c1[nH]c1ccc(Oc3ccccc3)cc12` showed a TGI in assay [18] of 6.03 µM. For the same compound, the CC50 in assay [19] is over 19.5 µM. For the same compound, the GI50 ratio in assay [20] is 0.82. In assay [21], this compound gave a 50% growth inhibitory concentration (GI50) of 2.63 µM. Further, the LC50 ratio in [22] amounted to 0.88 µM. For the same compound, the TGI ratio in [23] is 0.81.

Take `Cc1c2ccncc2c(C)c2c1[nH]c1ccc(OC(C)C)cc12`: in [24], the GI50 was found to be 1.32 µM. Also, the TGI ratio in [2] worked out at 0.9. Besides, in assay [3], the GI50 ratio turned out to be 0.78. In addition, the CC50 in [25] is over 6.61 µM.

For the compound `CC(=O)[O-].Cc1c2cc[n+](C)cc2c(C)c2c1[nH]c1ccc(OCC(F)(F)F)cc12`, the TGI ratio in assay [2] was found to be 13.7. In addition, the GI50 ratio in [3] came to 12.9. Besides, the CC50 in assay [4] was over 100 µM. Besides, the GI50 in [26] was determined as 3.47 µM.
